Experimental data taken from ChEMBL document CHEMBL1143056, “Enhanced substituted resorcinol hydrophobicity augments tyrosinase inhibition potency” (J Med Chem, 2007).

Legend:
Tyrosinase = molecular target: T1, Tyrosinase (Agaricus bisporus, UniProt O42713); assay: Inhibition of mushroom tyrosinase
T1 sequence (O42713 whole entry): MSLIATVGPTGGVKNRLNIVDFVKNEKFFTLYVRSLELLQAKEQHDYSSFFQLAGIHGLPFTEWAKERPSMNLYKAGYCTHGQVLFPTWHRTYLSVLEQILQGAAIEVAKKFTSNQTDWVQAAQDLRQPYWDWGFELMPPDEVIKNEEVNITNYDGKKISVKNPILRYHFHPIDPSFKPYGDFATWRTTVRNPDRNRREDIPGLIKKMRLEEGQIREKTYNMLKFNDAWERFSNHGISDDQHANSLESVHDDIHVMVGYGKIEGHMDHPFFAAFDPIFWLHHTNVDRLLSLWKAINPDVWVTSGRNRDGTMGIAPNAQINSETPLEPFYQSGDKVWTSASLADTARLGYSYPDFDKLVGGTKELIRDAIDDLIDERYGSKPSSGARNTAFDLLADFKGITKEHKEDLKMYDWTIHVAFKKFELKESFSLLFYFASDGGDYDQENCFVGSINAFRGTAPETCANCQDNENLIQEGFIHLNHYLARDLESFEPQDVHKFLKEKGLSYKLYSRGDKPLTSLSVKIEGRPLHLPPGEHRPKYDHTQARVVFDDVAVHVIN
Method in brief: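 Wells held 50 mM potassium phosphate pH 6.5, tyrosinase at 50 units/mL final and inhibitor in absolute ethanol (5-100 µM final). After 10 min at 25 °C, L-tyrosine was added to 1 mM. Absorbance at 450 nm was read every 5 min against an ethanol-only control. IC50 was taken from the linear zone at 20 min.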

[1] = molecular target: T2, Tyrosinase (Agaricus bisporus) (UniProt O42713); assay: Inhibition of mushroom tyrosinase at 0.3 uM for 10 min pre-incubated before addition of tyrosine
T2 sequence (whole entry): T1 sequence (O42713 whole entry)

[2] = molecular target: T2, Tyrosinase (Agaricus bisporus); assay: Inhibition of mushroom tyrosinase at 0.3 uM for 10 min pre-incubated before addition of 3.75 mM tyrosine
[3] = molecular target: T2, Tyrosinase (Agaricus bisporus); assay: Inhibition of mushroom tyrosinase at 0.3 uM for 10 min preincubated before addition of 1 mM tyrosine
[4] = molecular target: T2, Tyrosinase (Agaricus bisporus); assay: Inhibition of mushroom tyrosinase at 10 uM for 10 min pre-incubated before addition of tyrosine

Row | IC50 (Tyrosinase) | further results | Compound
1 | 70 nM | – | CC(C)OC(=O)CCc1ccc(O)cc1O
2 | 150 nM | inhibition [1]: 80%; inhibition [2]: 86%; inhibition [3]: 97% | CCC(C)(C)C(OC(=O)CCc1ccc(O)cc1O)C(C)(C)CC
3 | 220 nM | – | CCOC(=O)CCc1ccc(O)cc1O
4 | 180 nM | – | CC(C)(C)COC(=O)CCc1ccc(O)cc1O
5 | 700 nM | – | CCCCCCCCOC(=O)CCc1ccc(O)cc1O
6 | 1850 nM | inhibition [4]: 80% | O=C(O)CCc1ccc(O)cc1O
7 | 14900 nM | – | CC(C)(C)OC(=O)CCc1ccc(O)cc1O
